mHtt clearance: clearance of mutant huntingtin inclusions, primary screen, imaging, HeLa Exon1htt(103Q)mCFP, confocal imaging. 47,000 compounds, 0.42% hits. aggregate imaging; zero = plate's median compound well. inhibition, % at 1.5 µM. AID 853, 2007;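 active = inhibition of aggregate fluorescence above about 70%, also judged a hit by eye on the cell image, limit read from the data, passing the limit was not always enough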;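 also: cells exposed to compound for three days before fixation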
M1 antagonist: antagonists of rat M1 muscarinic receptor | CHO-M1 cells, Fluo-4 calcium, ACh EC80 antagonist mode; hits give low values | B-score at 10 µM | 64,000 compounds, 3.4% hits;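 active = calcium fluorescence response, raw or row-and-column corrected B-score, differing from the plate sample mean either way at a set confidence level, mostly lower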
SF-1 act: activators of human SF-1, primary screen, cell-based, CHO-K1, Gal4-SF-1 LBD, luciferase luminescence; CHO-K1 Gal4-SF-1 LBD luciferase reporter; % increase over DMSO SF-1-specific signal; activation, % at 10 µM; 65,000 compounds, 1.9% hits; AID 522, 2006;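 active = activation above the mean activation of all tested compounds plus 3 SD, cut at about 50% in these data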
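material = CHO-K1 cells with Gal4–hSF-1 LBD chimera plus Gal4-driven luciferase | compound = 10 µM single point, 1% DMSO | incubation = 20 h compound exposure at 37 °C after 1 h cell settling | measured by = SteadyLite luciferase luminescence | evaluation = percent activation relative to DMSO median and mock-transfected background | control set = DMSO negative control and −SF1 background wells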
RORa activator: activators of orphan receptor RORA, primary screen, cell-based, luminescence | AID 560, 2006 | CHO-K1 Gal4-RORA LBD luciferase reporter; percent increase over mock-subtracted basal signal | 65,000 compounds, 1.5% hits | activation, % at 10 µM;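 active = activation above the mean of all tested compounds plus 3 SD, cut at about 49% in these data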;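 also: 0% = DMSO-treated RORA cells and 100% = added signal equal to DMSO minus mock-transfected cells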
M1 agonist: M1 muscarinic receptor agonists, primary screen, CHO-M1 cells, Fluo-4 calcium, agonist mode | B-score at 10 µM | Fluo-4 calcium fluorescence; hits give high values | 64,000 compounds, 3% hits;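 active = fluorescence rise, raw or as B-score row- and column-corrected plate score, outside the 99.7% band of its plate's samples, either direction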
D1 mod: D1 CRE-luciferase signal change, two-sided – cell-based, HEK293 D1, dopamine EC30, D1 allosteric modulator project, primary screen | 58,000 compounds, 5.9% hits | dopamine EC30 potentiation; actives deviate in either direction | D(1A) dopamine receptor (Homo sapiens), P21728 | AID 641, 2007 | B-score at 10 µM;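 active = luminescence count or its row- and column-corrected plate score outside the 99.7% band of the plate's sample wells, on either side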
Target sequence (P21728 whole entry, looked up): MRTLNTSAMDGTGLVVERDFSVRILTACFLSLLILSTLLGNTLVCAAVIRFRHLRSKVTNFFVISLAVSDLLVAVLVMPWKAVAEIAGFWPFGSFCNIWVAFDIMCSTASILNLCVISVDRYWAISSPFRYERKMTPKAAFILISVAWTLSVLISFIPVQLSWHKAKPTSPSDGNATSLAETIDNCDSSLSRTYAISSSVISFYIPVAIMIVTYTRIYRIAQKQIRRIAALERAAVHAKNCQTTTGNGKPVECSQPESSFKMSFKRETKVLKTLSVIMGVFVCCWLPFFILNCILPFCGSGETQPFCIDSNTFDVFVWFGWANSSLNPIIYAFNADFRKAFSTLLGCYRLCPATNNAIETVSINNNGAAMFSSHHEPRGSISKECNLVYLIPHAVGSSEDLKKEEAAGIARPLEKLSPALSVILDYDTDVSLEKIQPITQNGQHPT
Starred values were filed as active, the others as inactive. Shown are actives, neighbours in structure and some others; about 11% of the full set was active somewhere.

Screening Cc1csc(NC(=O)Nc2cccc(Cl)c2)n1 returned mHtt clearance 22, M1 antagonist 0.08, SF-1 act 63*, RORa activator 70*, M1 agonist 1.6 and D1 mod -0.24.
`CC(C)(C)C1CCc2[nH]c3ccccc3c(=O)c2C1` (configuration not stated) gave M1 antagonist 0.1, SF-1 act 56*, RORa activator 98*, M1 agonist 1.1 and D1 mod 0.11.
CSc1nc2n(n1)C(c1cc(Br)ccc1F)C(C(=O)N(C)C)=C(C)N2 (configuration not stated) was read as mHtt clearance 4, M1 antagonist 1.6*, SF-1 act -5, RORa activator -16, M1 agonist 0.13 and D1 mod -0.41.
CN(C)c1oc(-c2ccc(OCc3ccccc3)cc2)nc1C#N was read as mHtt clearance 6, M1 antagonist 0.043, SF-1 act 61*, RORa activator 7, M1 agonist -0.45 and D1 mod -0.74.
Screening COc1ccc(C2C=C(c3ccc(Br)cc3)Nc3nc(N4C(=O)CCC4=O)nn32)cc1 (configuration not stated) returned mHtt clearance 15, M1 antagonist 0.25, SF-1 act -17, RORa activator -2, M1 agonist 21* and D1 mod -0.8.
`CC(C)C(=O)N1CCN(c2ccc(NC(=O)c3cccs3)cc2)CC1` gave mHtt clearance 79*.
Screening CCOC(=O)CCCc1sc(N)nc1-c1[nH]c(=O)[nH]c1C returned mHtt clearance 20, M1 antagonist -1.1, SF-1 act 10, RORa activator 21, M1 agonist 0.7 and D1 mod -0.56.
Screening O=C(Nc1cccc(-c2cn3ccsc3n2)c1)c1ccccc1 returned M1 antagonist -0.73, SF-1 act 27, RORa activator 49*, M1 agonist 0.47 and D1 mod -1.2.
Screening CSc1cccc(NC(=O)c2ccc(Cl)nc2)c1 returned mHtt clearance -12.
`COC(=O)Nc1sc2c(c1C(=O)NCc1ccco1)CCC2` gave M1 antagonist 0.33, SF-1 act 0, RORa activator -2, M1 agonist -0.38 and D1 mod 1.3.
Screening COc1cccc(OCCCN2CCCCC2)c1 returned mHtt clearance -21, M1 antagonist -0.52, SF-1 act 22, RORa activator -20, M1 agonist -0.53 and D1 mod -0.75.
`O=C(Nc1nnc(/N=C/c2ccco2)s1)c1ccc(F)cc1` gave mHtt clearance 71*, M1 antagonist -0.45, SF-1 act 15, RORa activator 11, M1 agonist 0.041 and D1 mod -0.69.
For Cn1ccnc1SCC(=O)N(C1CCCCC1)C1CCCCC1 the results were mHtt clearance -34, M1 antagonist -1.1, SF-1 act -12, RORa activator -11, M1 agonist 1 and D1 mod 0.2.
For COc1cccc(C(=O)Nc2ncc3c(n2)CC(c2ccc(OC)cc2OC)CC3=O)c1 (configuration not stated) the results were M1 antagonist 0.8, SF-1 act 57*, RORa activator 18, M1 agonist -0.72 and D1 mod -0.022.
Screening CCc1nnc(NC(=O)CSc2nc3c(c(=O)n2CC)SC(C)C3)s1 (configuration not stated) returned M1 antagonist 0.28, SF-1 act -15, RORa activator -12, M1 agonist 1.2 and D1 mod 1.1.
For O=C(CSc1ncccc1-c1nc2ccccc2[nH]1)NCc1ccco1 the results were M1 antagonist 0.32, SF-1 act -7, RORa activator -2, M1 agonist -0.81 and D1 mod -2.
Screening C=C(Br)Cn1c(CC(C)C)nc2ccccc21 returned mHtt clearance 62, M1 antagonist 1.3, SF-1 act -8, RORa activator 1, M1 agonist -0.34 and D1 mod -3.3*.
`CCOc1ccccc1NC(=O)Cn1nnc(C(=O)Nc2ccc(C)cc2)c1N` gave M1 antagonist -0.51, SF-1 act -22, RORa activator 25, M1 agonist 0.99 and D1 mod -5.3*.
Screening CCOCCCNC(=O)c1cc2c(=O)n3cccc(C)c3nc2n1C returned M1 antagonist 0.035, SF-1 act 21, RORa activator 24, M1 agonist 0.9 and D1 mod 0.55.
Screening O=C(Nc1nccs1)c1ccc(COc2ccccc2Br)o1 returned mHtt clearance -17, M1 antagonist -0.31, SF-1 act 60*, RORa activator 21, M1 agonist -0.34 and D1 mod -0.79.
`COc1ccc(C(=O)Nc2ccc3c(c2)OCCO3)cc1` gave mHtt clearance -4.
`Cc1cc(NC(=O)CN2CCCC2c2nc3ccccc3s2)no1` (configuration not stated) gave M1 antagonist 0.038, SF-1 act -16, RORa activator -17, M1 agonist -0.61 and D1 mod 0.81.
CCOC(=O)C1=C(C)NC(SCC(=O)Nc2cc(C)on2)=C(C#N)C1c1cccs1 (configuration not stated) was read as mHtt clearance 37, M1 antagonist 0.46, SF-1 act 26, RORa activator 10, M1 agonist -0.31 and D1 mod -5.3*.
Screening CN(C)/C=N/c1cnc(C(=O)c2ccc(Cl)cc2)n1C returned mHtt clearance -11, M1 antagonist -0.072, SF-1 act 48, RORa activator 76*, M1 agonist 0.28 and D1 mod -0.79.
For CCOC(=O)N1CCC(Nc2c(NCCCN(C)Cc3ccccc3)c(=O)c2=O)CC1 the results were mHtt clearance -21, M1 antagonist 0.7, SF-1 act 5, RORa activator -2, M1 agonist 0.049 and D1 mod -0.21.
COC(=O)c1ccc(CSc2nnc3c(Cl)cc(Cl)cn23)o1 was read as mHtt clearance -43, M1 antagonist -0.8, SF-1 act 5, RORa activator 0, M1 agonist -0.35 and D1 mod -0.82.
Screening O=C(OCCN=C1NS(=O)(=O)c2ccccc21)C1CC(=O)N(c2ccc(Cl)cc2)C1 (configuration not stated) returned M1 antagonist -0.79, SF-1 act -17, RORa activator -18, M1 agonist -0.38 and D1 mod 0.28.
CN1CCc2c(sc3c2C(=O)NC(c2ccco2)N3)C1 (configuration not stated) was read as M1 antagonist 0.63, SF-1 act 6, RORa activator -2, M1 agonist 3.5 and D1 mod -0.6.
COc1ccc(C(=O)CSc2nnnn2Cc2ccccc2)cc1 was read as mHtt clearance -6, M1 antagonist -0.21, SF-1 act 6, RORa activator 6, M1 agonist -0.17 and D1 mod 0.92.
For CCOc1ccc(-c2nc(-c3ccc(OC)c(OC)c3)no2)cc1OCC the results were M1 antagonist -0.042, SF-1 act -1, RORa activator -5, M1 agonist 0.24 and D1 mod -0.4.
